Test results reported in ChEMBL document CHEMBL4382296, “Synthesis, Profiling, and in Vivo Evaluation of Cyclopeptides Containing N-Methyl Amino Acids as Antiplasmodial Agents” (ACS Med Chem Lett, 2019).
Converted amounts (≈) assume the structure as drawn. The source made the active and inactive calls. The calls are words filed in the database; no cut-off is given here. Where a SMILES comes first, the peptide text is derived from it. [ ]: non-standard residue; d: D form. The star is where a group is joined. Trt = c1ccc(C(c2ccccc2)(c2ccccc2)*)cc1; Sar = CNCC(=O)O; tBu = CC(C)(C)*

How the values were obtained:
[1] = test system: Plasmodium falciparum; assay: Antiplasmodial activity against chloroquine-resistant Plasmodium falciparum K1 infected in human erythrocytes assessed as reduction in [3H]hypoxanthine incorporation pretreated for 24 hrs followed by [3H]hypoxanthine addition and measured after 24 hrs by liquid scintillation counting method; type: functional, organism-based
Method in brief: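 Chloroquine-resistant P. falciparum K1 in erythrocytes incubated with compound for 24 h; growth read as 3H-hypoxanthine incorporation; EC50 reported as mean ± SD of n = 2.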

[2] = test system: Plasmodium falciparum; assay: Anti-plasmodial activity against chloroquine-sensitive Plasmodium falciparum 3D7 infected in erythrocytes after 72 hrs by SYBR green dye based fluorescence assay; type: functional, organism-based; details: 3D7, 72 h
Method in brief: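 P. falciparum 3D7 (drug-sensitive) grown in erythrocytes; growth read by SYBR Green fluorescence; EC50 reported as mean ± SD of n = 2.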

[3] = test system: Plasmodium falciparum; assay: Plasmodicidal activity against Plasmodium falciparum 3D7A infected in CFDA-SE-labelled erythrocytes assessed as parasite killing at 10 times EC50 treated for 24 to 48 hrs following media refreshment for every 24 hrs by FACS analysis; type: functional, organism-based
Method in brief: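 Viability was judged by the ability of drug-treated parasites to make new invasions of prestained human RBCs. New invasions were quantified by double-colorimetric FACS. Drug treatment used two time points to separate rapidly parasiticidal from moderate or slow acting agents.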

[4] = Solubility of the compound in pH 7.4 phosphate buffered saline after 2 hrs by UV-HPLC analysis; type: physicochemical
Method in brief: (§1)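 Solubility was measured in PBS pH 7.4 and at pH 1.0, in μM, n = 2.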

[5] = test system: Plasmodium berghei; assay: Antiplasmodial activity against Plasmodium berghei NK65 infected in Swiss mouse assessed as reduction in parasitemia at 50 mg/kg, po administered once daily for 3 consecutive days post infection measured on day 9 post infection; type: functional, organism-based
Method in brief: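 Four-day suppressive test: Swiss outbred mice inoculated with P. berghei NK65-infected red blood cells, then given a single oral 50 mg/kg dose on each of days 2, 3 and 4. Chloroquine-treated and vehicle-treated groups served as controls. Parasitemia was measured on day 5 and followed to day 9.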

[6] = Solubility of the compound in pH 1 0.1M HCl after 2 hrs by UV-HPLC analysis; type: physicochemical; method in brief: as §1
[7] = Selectivity index, ratio of IC50 for human HepG2 cells to EC50 for chloroquine-sensitive Plasmodium falciparum 3D7 infected in erythrocytes; type: toxicity, cell-based; details: read-out: Ratio IC50/EC50
Method in brief: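 Selectivity index is HepG2 cytotoxicity IC50 divided by EC50 against drug-sensitive P. falciparum 3D7. Parasite EC50 came from a SYBR Green growth assay, with values as the mean of n = 2.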

[8] = test system: Plasmodium berghei; assay: Antiplasmodial activity against Plasmodium berghei NK65 infected in Swiss mouse assessed as reduction in parasitemia at 50 mg/kg, po administered once daily for 3 consecutive days post infection measured on day 5 post infection relative to control; type: functional; design: scale not given: the % may be the effect or the level left
Method in brief: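 Suppressive test in Swiss outbred mice inoculated with P. berghei NK65-infected red blood cells. A single oral dose of 50 mg·kg–1 was given on each of days 2, 3 and 4. Control groups received chloroquine or vehicle. Parasitemia reduction was read on day 5 and followed until day 9.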

[9] = n-Octanol/water partition coefficient, log D of compound at pH 7.4 by UV-HPLC analysis
[10] = Permeability of the compound in pH 7.4 phosphate buffered saline at 20 uM after 20 hrs by PAMPA; type: ADME; details: for Papp at 20 h, 20 µM: PAMPA, pH 7.4, read-out: permeability
Method in brief: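 PAMPA giving experimental permeability Pe (×10–6 cm/s), n = 3. The limit of quantitation in the acceptor compartment was 0.02 or 0.03 μM.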

[11] = Selectivity index, ratio of IC50 for mouse J774 cells to EC50 for chloroquine-resistant Plasmodium falciparum K1 infected in human erythrocytes; type: toxicity, cell-based; details: read-out: Ratio IC50/EC50
[12] = Plasma concentration in Swiss albino mouse at 50 mg/kg, po after 0.5 to 12 hrs by LC-MS/MS analysis; type: ADME, organism-based; details: in vivo
Method in brief: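 Male Swiss Albino mice received a solution formulation of the compound as one oral dose of 50 mg/kg. Blood was sampled at 0.25, 0.5, 1, 2, 4, 6, 8, 12 and 24 h, and plasma levels were measured (LLOQ 5.16 ng/mL). Values are means, n = 3.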

[13] = test system: Plasmodium berghei; assay: Antiplasmodial activity against exoerythrocytic-stage of Plasmodium berghei ANKA infected in human HepG2 cells expressing CD81 pretreated with cells for 18 hrs followed by parasite infection and measured after 48 hrs by brightglo-luminescence assay; type: functional, organism-based

Row | SMILES | EC50 [1] | EC50 [2] | Activity [3] | EC90 [1] | solubility at 2 h [4] | Activity [5] | solubility at 2 h [6] | selectivity ratio [7] | Activity [8] | logD [9] | Papp at 20 h, 20 µM [10] | selectivity ratio [11] | Cp [12] | EC50 [13] | permeability ([10]; pampa, pH 7.4, 20 h, 20 µM, BLD = below limit of detection)
1 | C[C@@H]1CC[C@H]2[C@@H](C)C(=O)O[C@@H]3O[C@@]4(C)CC[C@@H]1[C@]32OO4 [ARTEMISININ] | 20 nM | – | – | – | – | – | – | – | – | – | – | – | – | – | –
2 | CCc1nc(N)nc(N)c1-c1ccc(Cl)cc1 [PYRIMETHAMINE] | – | 35 nM | inactive | – | – | – | – | – | – | – | – | – | – | – | –
3 | CN1CC(=O)N[C@@H](CSC(c2ccccc2)(c2ccccc2)c2ccccc2)C(=O)N(C)CC(=O)N[C@@H](CSC(c2ccccc2)(c2ccccc2)c2ccccc2)C(=O)N(C)CC(=O)N[C@@H](CCC(=O)O)C1=O (cyclo(C(Trt)[Sar]C(Trt)[Sar]E[Sar])) | 0.2 nM | 12 nM | – | 4 nM | 437 µM (≈ 451 µg/mL) | Active | 28.3 µM (≈ 29.3 µg/mL) | > 20000 | 66% | 3.9 | 0.2 ×10⁻⁶ cm/s | 500000 | – | – | –
4 | C[C@@H](OC(C)(C)C)[C@@H]1NC(=O)CN(C)C(=O)[C@H](CSC(c2ccccc2)(c2ccccc2)c2ccccc2)NC(=O)CNC(=O)[C@H](CSC(c2ccccc2)(c2ccccc2)c2ccccc2)NC(=O)CN(C)C1=O (cyclo(C(Trt)GC(Trt)[Sar]T(tBu)[Sar])) | 0.008 nM | 0.25 nM | – | 1 nM | 0.38 µM (≈ 0.398 µg/mL) | Active | 3.46 µM (≈ 3.62 µg/mL) | > 1e+06 | 71% | 6 | 1 ×10⁻⁶ cm/s | – | > 9 ng/mL | – | –
5 | O=C1C(O)=C([C@H]2CC[C@H](c3ccc(Cl)cc3)CC2)C(=O)c2ccccc21 [ATOVAQUONE] | – | – | inactive | – | – | – | – | – | – | – | – | – | – | 2.8 nM | –
6 | C[C@@H](OC(C)(C)C)[C@@H]1NC(=O)CNC(=O)[C@H](CSC(c2ccccc2)(c2ccccc2)c2ccccc2)NC(=O)CNC(=O)[C@H](CSC(c2ccccc2)(c2ccccc2)c2ccccc2)NC(=O)CN(C)C1=O (cyclo(C(Trt)GC(Trt)GT(tBu)[Sar])) | 8 nM | 3.8 nM | – | 39 nM | 0.94 µM (≈ 0.971 µg/mL) | – | 1.17 µM (≈ 1.21 µg/mL) | > 66000 | – | 5.8 | 0.6 ×10⁻⁶ cm/s | > 12500 | – | – | –
7 | CN1CC(=O)N[C@@H](CSC(c2ccccc2)(c2ccccc2)c2ccccc2)C(=O)NCC(=O)N[C@@H](CSC(c2ccccc2)(c2ccccc2)c2ccccc2)C(=O)N(C)CC(=O)N[C@@H](CCC(=O)O)C1=O (cyclo(C(Trt)GC(Trt)[Sar]E[Sar])) | – | 210 nM | – | – | – | – | – | – | – | – | – | – | – | – | Bld
